From ChEMBL document CHEMBL4138279, “Probing the Antiallergic and Anti-inflammatory Activity of Biflavonoids and Dihydroflavonols from Dietes bicolor” (J Nat Prod, 2018)

Assays:
RBL-2H3 [1] = assay: Antiallergic activity in rat RBL2H3 cells assessed as inhibition of A23187-induced beta hexosaminidase release at 10 nM pretreated for 20 hrs followed by A23187 addition measured after 1 hr by p-NAG substrate based assay relative to control; type: functional
RBL-2H3 [2] = assay: (§1) Antiallergic activity in anti-DNP IgE-sensitized rat RBL2H3 cells assessed as inhibition of DNP-BSA-induced beta hexosaminidase release at 10 nM pretreated for 20 hrs followed by anti-DNP IgE-sensitization for 2 hrs and subsequent DNP-BSA addition measured after 1 hr by p-NAG substrate based assay relative to control; type: functional
Neutrophil [3] = assay: Antiinflammatory activity in human neutrophils assessed as inhibition of fMLP/CB-induced elastase release pretreated for 5 mins followed by fMLP/CB stimulation using MeO-Suc-Ala-Ala-Pro-Val-p-nitroanilide as substrate; type: functional, cell-based
Outline: (§2)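 Elastase release from fMLF/cytochalasin B-activated human neutrophils, isolated from venous blood of healthy volunteers aged 20−30, measured with N-methoxysuccinyl-Ala-Ala-Pro-Val-p-nitroanilide as substrate. Pure compounds were tested at 0.3 to 10 μM. Results are IC50 or % inhibition at 10 μM relative to fMLF/CB control, mean ± SEM (n = 3−4).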

Neutrophil [4] = assay: (§3) Anti-inflammatory activity in human neutrophils assessed as inhibition of fMLP/CB-induced superoxide anion generation at 10 uM pretreated for 5 mins followed by cytochalasin B addition for 3 mins and subsequent fMLP stimulation for 10 mins by superoxide dismutase inhibitable reduction of ferricytochrome c based spectrophotometric assay relative to control; type: functional
Outline: (§4)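 Human neutrophils isolated from venous blood of healthy adult volunteers (20−30 years), stimulated with fMLF/cytochalasin B. Superoxide anion was measured as ferricytochrome c reduction. Pure compounds were tested at 0.3 to 10 μM. IC50 was taken as the concentration giving 50% inhibition, and single-point values as % inhibition at 10 μM versus fMLF/CB control. Mean ± SEM, n = 3−4.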

Neutrophil [5] = assay: Antiinflammatory activity in human neutrophils assessed as inhibition of fMLP/CB-induced elastase release at 10 uM pretreated for 5 mins followed by fMLP/CB stimulation using MeO-Suc-Ala-Ala-Pro-Val-p-nitroanilide as substrate relative to control; type: functional; outline: as §2
Neutrophil [6] = assay: as §3, with “generation” for “generation at 10 uM”, “assay” for “assay relative to control”; type: functional, cell-based; outline: as §4
RBL-2H3 [7] = assay: Antiallergic activity in rat RBL2H3 cells assessed as inhibition of A23187-induced beta hexosaminidase release at 10 uM pretreated for 20 hrs followed by A23187 addition measured after 1 hr by p-NAG substrate based assay relative to control; type: functional
Outline: (§5)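 Degranulation assay: RBL-2H3 cells were seeded at 2 × 10^4 cells/well overnight and exposed to compounds (1 to 400 μM) for 20 h. They were then activated with calcium ionophore A23187 (1 μM). Released β-hexosaminidase was quantified using p-NAG substrate and expressed as % inhibition relative to A23187 control, mean ± SD (n = 3).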

[8] = Cytotoxicity against rat RBL2H3 cells assessed as cell viability at 400 uM after 24 hrs by MTT assay relative to control; type: cell-based; settings: RBL-2H3 cells, read-out: Activity
Outline: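 Viability of RBL-2H3 cells, cultured in DMEM with 10% FBS at 37 °C and 5% CO2, was determined by MTT after exposure to pure compounds at 400 μM. It is expressed as % of untreated control, mean ± SD (n = 3). Viability below 80% was classed as cytotoxic.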

RBL-2H3 [9] = assay: as §1, with “1 uM” for “10 nM”; type: functional
Outline: (§6)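 RBL-2H3 cells in DMEM with 10% FBS at 37 °C and 5% CO2 were seeded at 3 × 10^4 cells/well overnight, then treated 20 h with compounds (1 to 400 μM). Cells were sensitized with anti-DNP IgE (1 μg/mL, at least 2 h) and challenged with DNP-BSA (100 ng/mL) for 1 h. β-Hexosaminidase was read with p-NAG substrate as % inhibition versus antigen control. Mean ± SD, n = 3.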

RBL-2H3 [10] = assay: Antiallergic activity in rat RBL2H3 cells assessed as inhibition of A23187-induced beta hexosaminidase release at 1 uM pretreated for 20 hrs followed by A23187 addition measured after 1 hr by p-NAG substrate based assay relative to control; type: functional; outline: as §5
RBL-2H3 [11] = assay: Antiallergic activity in rat RBL2H3 cells assessed as inhibition of A23187-induced beta hexosaminidase release at 200 uM pretreated for 20 hrs followed by A23187 addition measured after 1 hr by p-NAG substrate based assay relative to control; type: functional; outline: as §5
RBL-2H3 [12] = assay: as §1, with “200 uM” for “10 nM”; type: functional; outline: as §6
RBL-2H3 [13] = assay: as §1, with “400 uM” for “10 nM”; type: functional; outline: as §6
RBL-2H3 [14] = assay: as §1, with “100 uM” for “10 nM”; type: functional; outline: as §6
Neutrophil elastase = target: T1, Neutrophil elastase (Homo sapiens, UniProt P08246); assay: Inhibition of human neutrophil elastase using N-Methoxysuccinyl-Ala-Ala-Pro-Val-p-nitroanilid as substrate measured after 1 hr
T1 sequence (P08246 whole entry): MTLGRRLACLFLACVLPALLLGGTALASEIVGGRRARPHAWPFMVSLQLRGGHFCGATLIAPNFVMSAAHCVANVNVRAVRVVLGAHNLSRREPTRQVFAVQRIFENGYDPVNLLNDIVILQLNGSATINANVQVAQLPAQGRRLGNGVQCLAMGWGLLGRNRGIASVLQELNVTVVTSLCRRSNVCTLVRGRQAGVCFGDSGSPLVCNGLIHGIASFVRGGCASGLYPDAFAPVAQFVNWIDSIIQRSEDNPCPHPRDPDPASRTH

RBL-2H3 [15] = assay: Antiallergic activity in rat RBL2H3 cells assessed as inhibition of A23187-induced beta hexosaminidase release at 100 uM pretreated for 20 hrs followed by A23187 addition measured after 1 hr by p-NAG substrate based assay relative to control; type: functional; outline: as §5
RBL-2H3 [16] = assay: Antiallergic activity in rat RBL2H3 cells assessed as inhibition of A23187-induced beta hexosaminidase release at 400 uM pretreated for 20 hrs followed by A23187 addition measured after 1 hr by p-NAG substrate based assay relative to control; type: functional; outline: as §5
RBL-2H3 [17] = assay: as §1, with “uM” for “nM”; type: functional; outline: as §6
RBL-2H3 [18] = assay: Antiallergic activity in anti-DNP IgE-sensitized rat RBL2H3 cells assessed as inhibition of DNP-BSA-induced beta hexosaminidase release pretreated for 10 mins followed by DNP-BSA addition measured after 10 mins by p-NAG substrate based assay; type: functional, cell-based

| Structure (SMILES) | IC50 (Neutrophil [3]) [nM] | IC50 (Neutrophil [6]) [nM] | IC50 (Neutrophil elastase) [nM] | inhibition at 0.01 µM (RBL-2H3 [1]) [%] | inhibition at 0.01 µM (RBL-2H3 [2]) [%] | inhibition at 10 µM (Neutrophil [4]) [%] | inhibition at 10 µM (Neutrophil [5]) [%] | inhibition at 10 µM (RBL-2H3 [7]) [%] | viability at 24 h, 400 µM [8] [%] | inhibition at 1 µM (RBL-2H3 [9]) [%] | inhibition at 1 µM (RBL-2H3 [10]) [%] | inhibition at 200 µM (RBL-2H3 [11]) [%] | inhibition at 200 µM (RBL-2H3 [12]) [%] | inhibition at 400 µM (RBL-2H3 [13]) [%] | inhibition at 100 µM (RBL-2H3 [14]) [%] | inhibition at 100 µM (RBL-2H3 [15]) [%] | inhibition at 400 µM (RBL-2H3 [16]) [%] | inhibition at 10 µM (RBL-2H3 [17]) [%] | IC50 (RBL-2H3 [18]) [µM] |
| --- | --- | --- | --- | --- | --- | --- | --- | --- | --- | --- | --- | --- | --- | --- | --- | --- | --- | --- | --- |
| C[C@@H]1C[C@H]2[C@@H]3CCC4=CC(=O)C=C[C@]4(C)[C@@]3(F)[C@@H](O)C[C@]2(C)[C@@]1(O)C(=O)CO [DEXAMETHASONE] |  |  |  | 80.7 | 79.7 |  |  |  |  |  |  |  |  |  |  |  |  |  |  |
| COc1c(O)cc(O)c2c1O[C@H](c1ccccc1)[C@@H](O)C2=O |  |  |  |  |  |  |  |  |  |  |  |  |  |  |  |  |  |  | > 100 |
| COc1cc(OC)c2c(c1)O[C@H](c1ccccc1)[C@@H](O)C2=O (relative stereo) |  |  |  |  |  |  |  |  |  |  |  |  |  |  |  |  |  |  | > 100 |
| COc1c2c(cc3c1C(=O)[C@H](O)[C@@H](c1ccccc1)O3)OCO2 (relative stereo) |  |  |  |  |  |  |  |  |  |  |  |  |  |  |  |  |  |  | > 100 |

The next lines start with results.

| IC50 (Neutrophil [3]) [nM] | IC50 (Neutrophil [6]) [nM] | IC50 (Neutrophil elastase) [nM] | Structure (SMILES) | inhibition at 0.01 µM (RBL-2H3 [1]) [%] | inhibition at 0.01 µM (RBL-2H3 [2]) [%] | inhibition at 10 µM (Neutrophil [4]) [%] | inhibition at 10 µM (Neutrophil [5]) [%] | inhibition at 10 µM (RBL-2H3 [7]) [%] | viability at 24 h, 400 µM [8] [%] | inhibition at 1 µM (RBL-2H3 [9]) [%] | inhibition at 1 µM (RBL-2H3 [10]) [%] | inhibition at 200 µM (RBL-2H3 [11]) [%] | inhibition at 200 µM (RBL-2H3 [12]) [%] | inhibition at 400 µM (RBL-2H3 [13]) [%] | inhibition at 100 µM (RBL-2H3 [14]) [%] | inhibition at 100 µM (RBL-2H3 [15]) [%] | inhibition at 400 µM (RBL-2H3 [16]) [%] | inhibition at 10 µM (RBL-2H3 [17]) [%] | IC50 (RBL-2H3 [18]) [µM] |
| --- | --- | --- | --- | --- | --- | --- | --- | --- | --- | --- | --- | --- | --- | --- | --- | --- | --- | --- | --- |
| 3440 | 1250 |  | O=c1cc(N2CCOCC2)oc2c(-c3ccccc3)cccc12 [LY-294002] |  |  | 96.5 | 71.5 |  |  |  |  |  |  |  |  |  |  |  |  |
| 750 | 1010 | 1270 | O=c1cc(-c2ccc(O)c(-c3c(O)cc(O)c4c(=O)cc(-c5ccc(O)cc5)oc34)c2)oc2cc(O)cc(O)c12 [AMENTOFLAVONE] |  |  | 104 | 108 | 6.7 | 97.7 | 4.7 | 2 | 3.3 | 7.7 | 50 | 2.7 | 0 | 42.3 | 1.3 |  |
| > 10000 | > 10000 |  | COc1cc(O)c2c(=O)c(-c3ccc(O)c(OC)c3)coc2c1 |  |  | 48.9 | 27.1 | 1.7 | 69 | 2.3 | 0.3 | 22.7 | 18 |  | 9 | 23.7 |  | 1.3 | > 100 |
| 450 | 1010 | 1330 | O=c1cc(-c2ccc(O)c(-c3c(O)cc4oc(-c5ccc(O)cc5)cc(=O)c4c3O)c2)oc2cc(O)cc(O)c12 [ROBUSTAFLAVONE] |  |  | 105 | 103 | 5.3 | 92.3 | 4 | 2.3 | 2.7 | 3 | 49 | 2.7 | 6 | 45.3 | 3 |  |
